CSC inhib: cancer stem cell viability inhibitors, primary screen, luminescence. cancer stem cell-like cells viability. inhibition, % at 7.5 µM. hit rate 1.1% among 300,000; in the data active = inhibition above about 75%; tested in HMLE shEcad cells
H9c2 TAG inh: inhibitors of triacylglycerol accumulation, primary screen, cell-based, uHTS, fluorescence, H9c2; H9c2 cells, Nile Red lipid (TAG) fluorescence; cells loaded with 200 µM oleic acid; hit rate 0.66% among 230,000; inhibition, % at 12.5 µM;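 active = pattern-corrected inhibition of lipid staining of at least 50% with the nuclear-stain viability signal not falling by more than 50%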
Beta cell apopt: inhibitors of cytokine-induced beta cell apoptosis, primary screen, luminescence. INS-1E cytokine-induced death, ATP luminescence, 48 h; percent of positive-control rescue, neutral wells zero. protection from apoptosis, % (test concentration not listed). AID 435005, 2010. hit rate 0.8% among 300,000;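 active = Every replicate reaches about 75%, or at least half do and their mean reaches it too, limit read from the data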;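 also: higher means more ATP so stronger rescue from cytokine killing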
A1 inh: caspase 3/7 activation in MEF A1-2A-BIM cells, primary screen, A1 inhibitor project, cell-based, luminescence, HTS | Caspase-Glo 3/7 luminescence, 3 h; percent of clofoctol response, vehicle zero | caspase activation, % (concentration not given with the values) | hit rate 0.066% among 330,000;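 active = over half of replicate activation scores above 10%, or exactly half above 10 with the replicate mean above 10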
Calb FLC: C. albicans growth inhibition with fluconazole, primary screen, CaCi-2 strain, Alamar Blue fluorescence; AID 1979, 2009; growth inhibition, % (concentration not given with the values); C. albicans CaCi-2 (fluconazole-resistant clinical isolate) + fluconazole, 48 h; hit rate 0.57% among 300,000;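 active = growth inhibition above about 58% in most replicates, limit read from the data, passing the limit was not always enough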;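 also: all wells also contain fluconazole at 8 µg/ml as a sub-toxic cotreatment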
T cruzi repl: inhibitors of intracellular T. cruzi growth, primary screen, luminescence, NIH3T3 host cells | T. cruzi beta-gal in NIH3T3, 90 h | inhibition, % (concentration not given with the values) | hit rate 1.4% among 300,000;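 active = mean inhibition across valid replicates above about 55%, limit read from the data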;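 also: signal also drops with host cell toxicity which is not excluded here; higher percent means less beta-gal luminescence so fewer parasites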
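Assay system: NIH/3T3 fibroblasts plus reporter T. cruzi. Amount: NIH/3T3 cells, 5,000 per well. Buffer or medium: DMEM, 2% fetal bovine serum. Doses: compound pinned at 50 nL/well, DMSO. Schedule: ≥90 h infection period, 3 h prior cell attachment. Signal: luminescent β-galactosidase signal after 60 min lysis. Read-out: parasite load inhibition, %.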
Large screens that a line does not name were inactive. An excerpt weighted towards active compounds, which were near 3.1% of everything screened.

CCN(CCn1cccn1)C(=O)c1cccc(OC2CCN(S(C)(=O)=O)CC2)c1	none
O=C(N/N=C/c1cc(Cl)ccc1O)c1ccc(Br)cc1	CSC inhib 99.5, Beta cell apopt 112.4 (no result: H9c2 TAG inh, Calb FLC, T cruzi repl)
COc1ccccc1NC(=O)c1ccccc1N(Cc1ccccc1)S(C)(=O)=O	none (no result: H9c2 TAG inh)
NS(=O)(=O)c1ccc(N2N=C(c3ccc(Br)cc3)CC2c2ccc(F)cc2)cc1 (stereo not given)	CSC inhib 125
CCC(=O)Nc1cccc(-c2nnc(-c3cccc(NC(=O)CC)c3)o2)c1	none (no result: H9c2 TAG inh)
CCOc1ccc(OCCC(=O)N(CCC(C)C)c2c(N)n(Cc3ccccc3)c(=O)[nH]c2=O)cc1	none (no result: Beta cell apopt)
O=C(CCS(=O)(=O)c1ccccc1)N(CCCN1CCOCC1)c1nc2ccc(F)cc2s1	A1 inh 5.3, T cruzi repl 63.0
Cc1ccc(C(=O)OCC(=O)N2CCC(c3ccccc3)=N2)cc1	none (no result: Calb FLC, T cruzi repl)
NC(=O)N/N=C\c1cc(Br)ccc1O	none (no result: CSC inhib, H9c2 TAG inh, Beta cell apopt)
NC(=O)c1ccnc2c(O)cccc12	none (no result: Calb FLC, T cruzi repl)
CC(=O)Nc1ccc(SC[C@H](C)CN2CC[C@H](C(C)(C)C)CCC2=O)cc1	CSC inhib 102 (no result: Calb FLC, T cruzi repl)
O=C(CN1C(=O)COc2ccccc21)N(Cc1cccnc1)Cc1ccccc1F	T cruzi repl 75.9 (no result: H9c2 TAG inh)
C1CCC(CNc2c3c(nc4nnnn24)CCCC3)CC1	T cruzi repl 68
C#CCOCCOCCOCCNc1nc(N2CCN(C(=O)CCCCCCCCCCNC(=O)[C@H]([C@@H](C)CC)n3cc(CCCCN=C(N)N)nn3)CC2)nc(N2CCN(C(=O)CCCCCCCCCCNC(=O)[C@H](CCCN=C(N)N)n3cc(C[C@@H](C)CC)nn3)CC2)n1	CSC inhib 87.7, Beta cell apopt 98.2 (no result: H9c2 TAG inh, Calb FLC, T cruzi repl)
Cc1ccc(C)c(NC(=S)N(CCc2nc3cc(C)c(C)cc3[nH]2)Cc2cccnc2)c1	T cruzi repl 65.6 (no result: H9c2 TAG inh)
COc1cccc(-c2nc(-c3ccc(NC(=O)c4cccnc4)cc3)no2)c1	Beta cell apopt 114.0
Cc1cc(S(=O)(=O)Nc2ccc3cn[nH]c3c2)c(C)cc1Cl	T cruzi repl inconclusive (no result: H9c2 TAG inh)
CC1(C)N=C(N)N=C(N)N1c1ccc(Oc2ccc(Cl)cc2)c(Cl)c1	CSC inhib 89.3, T cruzi repl 55.5 (no result: H9c2 TAG inh)
CC(C)c1ccc(OCC(=O)Nc2cccc(C(=O)Nc3ccccc3C(=O)O)c2)cc1	Calb FLC 75.9
CN1CCN(c2ccc(C(CC(N)=O)NC(=O)Cc3cccc4ccccc34)cc2[N+](=O)[O-])CC1 (stereo not given)	none
O=C(Cn1ccnc1)c1ccc(Cl)cc1	T cruzi repl 59 (no result: H9c2 TAG inh)
CCN1/C(=C/c2ccc3ccccc3[n+]2CCCS(=O)(=O)[O-])C=Cc2cc(C)ccc21	none (no result: H9c2 TAG inh)
CNC[C@H](CC1CCCCC1)NC[C@H](Cc1ccccc1)NCCC12CC3CC(CC(C3)C1)C2	Beta cell apopt 114.3, Calb FLC 91.2
CN(C)CCCN(C(=O)COc1ccc(Cl)cc1)c1nc2cc3c(cc2s1)OCCO3	T cruzi repl 57 (no result: Beta cell apopt)
C/C(=N\NC(=O)c1ccccc1O)C1CC1	none (no result: H9c2 TAG inh)
COc1ccc(F)cc1C(=O)C1CCCN(Cc2ccc3c(c2)OCCO3)C1 (stereo not given)	none
O=C(c1ccc([N+](=O)[O-])o1)N1CCN(c2nc3c(Cl)cccc3s2)CC1	T cruzi repl 59 (no result: Beta cell apopt)
Cc1ccc(C(C)C)cc1S(=O)(=O)Nc1cccnc1	none (no result: Beta cell apopt)
Cc1ccc(S(=O)(=O)NC2CC(C)(C)NC(C)(C)C2)cc1C	none (no result: H9c2 TAG inh)
COc1cccc(NC(=O)COC(=O)c2c3c(nc4ccccc24)CCC(C)C3)c1 (stereo not given)	T cruzi repl 73 (no result: H9c2 TAG inh)
COc1ccc(NC(=O)COc2coc(CN3CCN(c4ccccc4)CC3)cc2=O)cc1	none (no result: Beta cell apopt)
CCOC(=O)c1c(C)[nH]c(C)c1S(=O)(=O)N(C)CC(=O)Nc1cccc(C)n1	none (no result: H9c2 TAG inh)
O=[N+]([O-])c1ccc(N=Nc2ccc(O)c3ccccc23)cc1	H9c2 TAG inh 56 (no result: CSC inhib, Beta cell apopt, A1 inh, Calb FLC, T cruzi repl)
CN1/C(=C\C(=O)C[n+]2cccc(Br)c2)C(C)(C)c2ccccc21	Beta cell apopt 100
COc1ccc2c(c1)N(C)/C(=C/c1cccc[n+]1C)S2	Beta cell apopt 105, T cruzi repl 56 (no result: H9c2 TAG inh)

High-throughput results: PubChem BioAssay, several laboratories
